# Assay outcomes from PubChem.
# E-sel inducer – E-selectin induction in HUVECs, primary screen, imaging, HUVEC, immunofluorescence imaging, single point; normalized: neutral wells 0, TNF-alpha wells 100; activation, % at 7.58 µM; 0.37% of 260,000 active;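 active = mean E-selectin-positive cell signal at least 10% of the positive control, reached in at least 60% of replicates, without over 20% cell loss; inconclusive = no rule given, readout overlaps actives, possibly toxicity-flagged; inactive = the rest, including those meeting only one limit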
# Target sequence (P16581 whole entry, looked up): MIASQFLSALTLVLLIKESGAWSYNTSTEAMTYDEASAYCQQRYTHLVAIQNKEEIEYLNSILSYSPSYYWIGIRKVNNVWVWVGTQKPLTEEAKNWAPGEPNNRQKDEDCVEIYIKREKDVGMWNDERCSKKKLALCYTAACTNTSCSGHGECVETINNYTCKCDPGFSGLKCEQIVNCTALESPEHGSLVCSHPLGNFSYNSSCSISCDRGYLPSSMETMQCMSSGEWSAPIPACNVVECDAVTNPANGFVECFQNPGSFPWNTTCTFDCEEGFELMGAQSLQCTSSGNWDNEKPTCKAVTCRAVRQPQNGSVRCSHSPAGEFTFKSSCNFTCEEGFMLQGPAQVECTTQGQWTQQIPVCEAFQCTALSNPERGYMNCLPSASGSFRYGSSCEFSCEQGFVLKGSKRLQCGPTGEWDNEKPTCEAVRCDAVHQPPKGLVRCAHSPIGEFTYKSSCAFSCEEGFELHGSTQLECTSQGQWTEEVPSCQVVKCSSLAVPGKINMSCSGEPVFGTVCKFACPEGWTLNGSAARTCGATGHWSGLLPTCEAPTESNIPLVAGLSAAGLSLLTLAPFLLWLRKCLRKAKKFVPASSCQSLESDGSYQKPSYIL
#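 Test system – human umbilical vein endothelial cells (HUVEC), E-selectin induction · Input – 3,000 HUVEC seeded per well · Buffer or medium – EGM-2, gelatin · Compound dosing – single-point compound dose · Detection – immunofluorescence imaging · Measure – percent E-selectin-positive cells · Controls – TNF-alpha high, DMSO low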
# FGF22 binding – binders of human FGF22 protein, primary screen, FGF22 synaptogenesis inhibitor project, biophysical, thermal shift, single point. activity (Tm shift, normalised), % at 9.99 µM. recombinant FGF22 thermal shift, SYPRO orange fluorescence; percent of sucrose octasulfate shift, DMSO zero. 1.5% of 340,000 active. Fibroblast growth factor 22 (Homo sapiens), Q9HCT0. AID 651658, 2012;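 active = mean Tm shift, scaled 0 neutral to 100 positive control, at about 1.3% or above, every replicate too, limit read from the data; inconclusive = no clear call, values can overlap the other calls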
# PglD DTNB – C. jejuni PglD acetyltransferase inhibitors, primary screen, biochemical, DTNB colorimetric, single point | inhibition, % at 12.5 µM | purified PglD enzyme, DTNB colorimetric CoA detection | UDP-N-acetylbacillosamine N-acetyltransferase PglD (Campylobacter jejuni) | AID 602405, 2012 | 0.098% of 360,000 active; in the data active = inhibition above about 16%, passing the limit was not always enough; inconclusive = no clear call, values can overlap the other calls
# DENV2 CPE rescue – inhibitors of DENV2 cytopathic effect, primary screen, cell-based, plate reader, single concentration. DENV2-infected cells, cytopathic effect rescue. CPE inhibition, % at 9.99 µM. 1.7% of 350,000 active; in the data active = CPE inhibition above about 20%, passing the limit was not always enough; inconclusive = no clear call, values can overlap the other calls; tested in BHK-21 cells;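 also: 0% = median of neutral control wells and 100% = median of positive control wells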
# XiGFP reactiv – activators of inactive X chromosome reactivation, primary screen, imaging, XiGFP fibroblasts, GFP high-content imaging, set 2. XiGFP mouse fibroblasts, % GFP-positive cells imaging, 3 d; cells co-treated with 5-aza-dC sensitizer; scaled so ellipticine positive control = 100%. activation, % at 7.58 µM. 0.055% of 360,000 active. AID 743238, 2013;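 active = mean normalized replicate activation at least 10% and every replicate at or above 10%; inconclusive = only one of the two criteria met; inactive = mean below 10% and not all replicates reach 10%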;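 also: 0% = median of on-plate neutral control wells and 100% = ellipticine 6 µM median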
#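 System: XiGFP fibroblasts, SV40-immortalized. Medium: DMEM plus 5-aza-dC sensitizer. Doses: single point. Timing: 3 d treatment, 15 min room-temperature fixation. Control set: ellipticine 6 µM.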
# C2C12 statin – suppressors of statin myotoxicity in C2C12 myotubes, primary screen, cell-based, single point, plate reader; 0.78% of 330,000 active; C2C12 myotubes + simvastatin, ATP luminescence, 48 h; scaled: DMSO 0, geranylgeraniol control 100; rescue of ATP level, % at 7.49 µM; AID 602340, 2012;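 active = mean ATP rescue above about 67%, or every replicate alone reaching that limit, limit read from the data, passing the limit was not always enough; inconclusive = no clear call, values can overlap the other calls; inactive = mean under the limit and some replicate under it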;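 also: myotubes were challenged with 10 µM simvastatin during compound exposure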
# * hit, by the source's call; ? = inconclusive; . = not tested or not shown. In the library only some 3.3% were active in any assay of this set; here they are far more common.
SMILES,E-sel inducer,FGF22 binding,PglD DTNB,DENV2 CPE rescue,XiGFP reactiv,C2C12 statin
C[C@@H]1CN([C@@H](C)CO)C(=O)Cc2cc(NC(=O)c3ccncc3)ccc2O[C@H]1CN(C)Cc1ccc(C(F)(F)F)cc1,0,.,.,.,-1,10
Cc1cc(C)n(-c2ccc(C(=O)Nc3cccnc3Cl)cc2)n1,0,43*,.,-4,0,.
COc1ccc(NC(=O)Nc2ccc3c(c2)CC(=O)N([C@@H](C)CO)C[C@@H](C)[C@H](CN(C)S(=O)(=O)c2ccc(F)cc2)O3)cc1,0,0,-2,19,-1,11
O=C(Nc1ccc(S(=O)(=O)N2CCOCC2)cc1)c1ccc([N+](=O)[O-])o1,.,0,0,-12,1,88*
COc1ccc2nc(-c3ccccc3)[nH]c2c1,.,.,-3,.,.,-17
COc1ccc2[nH]c(=O)c(CN(CC3CCCO3)S(=O)(=O)c3ccccc3)cc2c1 (stereo not given),.,44*,.,-9,0,.
CCOc1ccc(OCC(=O)N(C)c2c(N)n(Cc3ccccc3)c(=O)[nH]c2=O)cc1,0,0,.,25*,0,.
CN(C)CC(=O)N[C@H]1CC[C@@H](CCn2cc(CN(C)C)nn2)O[C@H]1CO,-1,0,-1,-11,0,1
N#C[C@H]1[C@@H](c2ccccc2-c2ccccc2)[C@H](CO)N1C(=O)Cc1cccnc1,0,0,.,-1,0,.
Cc1ccc(S(=O)(=O)Nc2ccc3c(c2)C(=O)N([C@H](C)CO)C[C@@H](C)[C@@H](CN(C)C(=O)NC2CCCCC2)OCCCC[C@H](C)O3)cc1,0,-1,-2,4,0,.
COc1cccc(NC(=O)N(C)C[C@@H]2Oc3ncc(/C=C/c4ccccc4)cc3C(=O)N([C@H](C)CO)C[C@@H]2C)c1,0,0,4,-1,-1,24
Cc1cccc(NC(=O)c2ccccc2C(=O)O)c1,.,.,2,.,.,137*
CCNC(=O)C[C@H]1CC[C@@H]2[C@H](COc3ccc(NC(=O)Cc4ccccc4)cc3C(=O)N2C)O1,0,0,-1,-3,0,-1
COc1ccccc1NC(=O)Nc1ccc2c(c1)C(=O)N(C)C[C@H](OC)[C@H](C)CN(C)[C@H](C)CO2,0,.,.,.,0,-13
CNC[C@H]1Oc2c(N)cccc2C(=O)N(C)C[C@H]1C,.,.,.,.,0,.
CN1C(=O)c2cc(NC(=O)Cc3cccs3)ccc2OC[C@@H]2O[C@@H](CC(=O)NCCc3ccncc3)CC[C@@H]21,0,0,2,-3,0,-13
CCC(=O)Nc1ccc2c(c1)C(=O)N(C)C[C@@H](OC)[C@@H](C)CN(C(=O)c1cnccn1)[C@@H](C)CO2,0,0,-5,29*,0,-4
CC1(C)OC(=O)C2=C(C[C@@H](C3CCCC3)O[C@H]2CCc2cccc(Cl)c2)O1,0,1,.,8,0,.
N#C[C@@H]1[C@@H](c2ccccc2)[C@H](CO)N1S(=O)(=O)c1ccc(-c2ccccc2)cc1,-1,0,-3,1,0,88*
C[C@H](CO)N1C[C@H](C)[C@H](CN(C)C)Oc2ccc(NC(=O)Nc3cccc4ccccc34)cc2CC1=O,2,0,-3,35*,0,5
COc1ccc(CCN2C(=O)CSCC2(C)C(=O)Nc2ccc3c(c2)OCCO3)cc1OC (stereo not given),0,0,.,21*,0,.
C[C@@H]1CN([C@H](C)CO)C(=O)Cc2cc(NC(=O)Nc3ccccc3)ccc2O[C@@H]1CN(C)Cc1ccc(C(=O)O)cc1,.,0,4,?,.,7
CNC[C@H]1Oc2ccc(NS(C)(=O)=O)cc2CC(=O)N([C@@H](C)CO)C[C@H]1C,-2,.,0,-1,0,-3
Cc1cccc2sc(NC(=O)CN(C)S(=O)(=O)c3ccc(Br)s3)nc12,.,.,0,.,.,100*
COc1ccc2c3c([nH]c2c1)[C@H](CO)N(C(=O)c1ccccc1)CC31CCN(C(=O)c2cccc(F)c2)CC1,0,0,.,-12,0,.
SMILES,E-sel inducer,FGF22 binding,PglD DTNB,DENV2 CPE rescue,XiGFP reactiv,C2C12 statin
CCOc1ccc(N(CC(=O)NC2CCCCC2)C(=O)CNC(=O)c2cccs2)cc1,.,0,-3,33*,0,-4
Cc1cc(C(=O)COC(=O)/C=C/c2ccc(F)cc2)c(C)n1C,.,0,5,12,0,-1
Clc1ccccc1CNc1ncnc2nc[nH]c12,1,0,-1,1,0,101*
Cc1noc(C)c1S(=O)(=O)Nc1ccc2c(c1)C(=O)N([C@H](C)CO)C[C@@H](C)[C@@H](CN(C)Cc1ccc3c(c1)OCO3)O2,44*,0,-1,-7,0,5
CC(=O)c1cc2c(cc1NC(=O)c1c(-c3ccccc3)noc1C)OCO2,.,.,3,.,.,85*
O=C(c1cccnc1)N1CC2(C1)[C@H](c1ccccc1)[C@@H](CO)N2C(=O)c1cccnc1,0,0,.,-7,0,.
CCC(=O)NC[C@H]1[C@H](c2ccc(-c3cccc(F)c3)cc2)[C@H](CO)N1C(=O)CC,0,0,-3,29*,0,8
CCN1CCN(C(=O)NC(c2ccc(C)c(F)c2)C(Cl)Cl)CC1 (stereo not given),.,44*,.,-7,0,.
C[C@H](CO)N1C[C@H](C)[C@H](CN(C)S(=O)(=O)c2ccc(Cl)cc2)Oc2ccc(NC(=O)Nc3ccc4c(c3)OCO4)cc2C1=O,0,1,3,29*,0,.
N#Cc1ccccc1CSc1nc(N2CCCCC2)nc(N2CCCCC2)n1,.,.,0,.,.,117*
CN(C)CC#Cc1ccc([C@H]2[C@H](CO)N3CCCCN(C(=O)C4CC4)C[C@@H]23)cc1,.,.,-3,.,.,.
CCNC(=O)[C@H]1[C@H](CO)[C@H]2Cn3c(ccc(-c4ccc(F)cc4)c3=O)[C@@H]1N2Cc1ccccc1F,0,0,-4,-10,0,-1
CSCCC(NC(=O)c1ccco1)C(=O)NCC1CCCCC1 (stereo not given),0,0,-7,1,0,13
Cc1ccccc1-c1ccc2c(c1)O[C@H](CN(C)C(=O)C1CC1)[C@H](C)CN([C@H](C)CO)S2(=O)=O,1,0,6,-6,0,-8
